The source of these data is ChEMBL document CHEMBL1152681, “Natural and synthetic 2'-hydroxy-chalcones and aurones: synthesis, characterization and evaluation of the antioxidant and soybean lipoxygenase inhibitory activity” (Bioorg Med Chem, 2009).

Experiment [1] has as its system Radical scavenging activity. In words: Antioxidant activity assessed as DPPH radical scavenging activity at 100 uM after 20 mins. The format is functional. In short, it runs like this:
(§1)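 DPPH (0.05 mM) in absolute ethanol; compounds in DMSO added to final 0.1 mM. Mixture shaken vigorously and left 20 min or 60 min. Absorbance read at 517 nm and percent activity calculated. Three replicates, averaged.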
(Loss of DPPH colour is used to gauge radical scavenging.)

For experiment [2], the system named is Radical scavenging activity. In words: Antioxidant activity assessed as DPPH radical scavenging activity at 50 uM after 60 mins. The format is functional.
The subject of experiment [3] is Radical scavenging activity. In words: Antioxidant activity assessed as DPPH radical scavenging activity at 100 uM after 60 mins. In kind it is functional. Put shortly: as §1
Experiment [4] can be described thus: Antioxidant activity assessed as hydroxyl radical scavenging activity at 100 uM. In kind it is functional. In short, it runs like this: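 Fe3+/ascorbic acid-generated hydroxyl radicals detected by the Nash method as formaldehyde formed from DMSO oxidation. The mixture held EDTA 0.1 mM, Fe3+ 167 µM, DMSO 33 mM, test compound 0.1 mM and ascorbic acid 10 mM in 50 mM phosphate buffer pH 7.4. Incubated 30 min at 37 °C, then stopped with CCl3COOH (17% w/v). Trolox was the standard.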

In another experiment the test system is Glycine max. In words: Inhibition of soybean 5-lipoxygenase at 100 uM by UV-absorbance based enzyme assay. Put shortly:
(§2)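 Soybean lipoxygenase (enzyme solution 1/9 × 10^-4 w/v in saline) incubated at room temperature with sodium linoleate and compound in DMSO, in Tris buffer pH 9. Conversion to 13-hydroperoxylinoleic acid recorded at 234 nm and compared with a standard inhibitor.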

Experiment [5] deals with Radical scavenging activity. The experiment is described as follows: Antioxidant activity assessed as DPPH radical scavenging activity at 50 uM after 20 mins. In kind it is functional.
Experiment [6] is described as follows: Antioxidant activity assessed as superoxide anion radical scavenging activity at 10 uM. In kind it is functional. In short, it runs like this:
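Non-enzymatic superoxide generation from PMS/NADH/air-oxygen, measured by NBT reduction. Compounds preincubated 2 min before NADH was added. Mixture of 3 µM PMS, 78 µM NADH and 25 µM NBT in phosphate buffer pH 7.4, incubated 2 min at room temperature. Absorbance read at 560 nm against a PMS-containing blank. Caffeic acid was the standard.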

Experiment [7] is described as follows: Antioxidant activity assessed as inhibition of AAPH-induced lipid peroxidation at 10 uM by uV spectrophotometry. In kind it is functional. Put shortly:
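Aqueous linoleic acid dispersion (16 mM, 10 µL) in 0.05 M phosphate buffer pH 7.4, prethermostated at 37 °C. Oxidation started under air with AAPH (40 mM solution, 50 µL) and run with 10 µL compound aliquots. The control contained the same DMSO level. The rate of conjugated diene hydroperoxide formation was followed by the rise in absorbance at 234 nm at 37 °C.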

Experiment [8] can be described thus: Antioxidant activity assessed as hydrogen peroxide scavenging activity by peroxyoxalate chemiluminescent method. In kind it is functional.
A short description of experiment [9]: Inhibition of soybean 5-lipoxygenase by UV-absorbance based enzyme assay. Set-up: species or system Glycine max. Put shortly: as §2

As to `COc1cccc(/C=C/C(=O)c2ccccc2O)c1`, the Activity stood at 0% in [1]; 0% in [2]; 34.6% in experiment [3]; 57% in experiment [4]; 0% in [5]; 97.4% in experiment [6]. The results for the inhibition (in the experiment with Glycine max; in [7]) were 36.4% and 75.8%, respectively. For the same compound, the IC50 in [8] was 940 µM.
Turning to `COc1cc(O)c(C(=O)/C=C/c2ccc(OC)c(OC)c2)c(OC)c1`, the Activity is 12.9% in [1]; 0% in experiment [2]; 20.8% in experiment [3]; 42.2% in experiment [4]; 0% in [5]; 86.8% in [6]. Further, the inhibition with Glycine max was found to be 1.6%; in experiment [7], 73.6%. In experiment [8], the IC50 is 88 µM.
On to `COc1cc(O)c(C(=O)/C=C/c2ccc(Cl)cc2)c(OC)c1`, for which the Activity came out at 15.1% in experiment [1]; 0% in [2]; 46.9% in experiment [3]; 100% in experiment [4]; 0% in [5]; 100% in experiment [6]. In experiment [7], the inhibition stood at 42.7%. For the same compound, the IC50 in [8] amounted to 657 µM; in experiment [9], 82 µM.
With `O=C(/C=C/c1ccc(Cl)cc1)c1ccccc1O`, the Activity in experiment [1] was determined as 0%; in experiment [2], 0%; in experiment [3] it was 40.8%; in [4], 100%; in experiment [5] it was 0%; in experiment [6], 84.2%. Moreover, in [7], the inhibition was 74.4%. The half-maximal inhibitory concentration (IC50) in experiment [8] turned out to be 713 µM; in experiment [9], 56 µM.
On to `COc1cccc(/C=C2\Oc3ccccc3C2=O)c1` [3'-METHOXY-AURONE], for which the Activity in [1] was determined as 87.9%; in [2], 0%; in experiment [3], 83.8%; in [4], 57.8%; in experiment [5] it was 11.1%; in [6], 50%. Further, the inhibition with Glycine max was found to be 34.9%; in experiment [7], 62.3%. Moreover, the IC50 in experiment [8] was determined as 1990 µM.
In turn, `COCOc1cc(OCOC)c2c(c1)O/C(=C\c1ccc(OCOC)c(OCOC)c1)C2=O` registered an inhibition in the experiment with Glycine max of 0%.
Take `COc1ccc(/C=C2\Oc3ccccc3C2=O)cc1` [4'-METHOXY-AURONE]: the Activity in experiment [1] amounted to 5.1%; in experiment [2], 0%; in experiment [3], 23.8%; in experiment [4], 76.4%; in [5] it was 13.9%; in experiment [6], 81.6%. Further, the inhibition in [7] came to 64.6%. Besides, the results for the concentration for half-maximal inhibition (IC50) in [8] and in experiment [9] were 291 µM and 70 µM, respectively.
For the compound `Cc1c(C)c2c(c(C)c1O)CCC(C)(C(=O)O)O2` (stereo not given), the Activity in experiment [4] came out at 73.4%. For the same compound, the inhibition in [7] turned out to be 63%.
For `COc1ccccc1/C=C1\Oc2ccccc2C1=O` [(Z)-2'-METHOXYAURONE], the Activity in experiment [1] stood at 25%; in experiment [2], 0%; in experiment [3], 43.1%; in experiment [4] it was 100%; in experiment [5], 4.2%; in experiment [6] it was 73.7%. The values for the inhibition (in the experiment with Glycine max; in experiment [7]) were 39.9% and 71.1%, respectively. Besides, in experiment [8], the 50% inhibitory concentration (IC50) came to 466 µM.
Turning to `O=C1/C(=C/c2ccc(O)c(O)c2)Oc2cc(O)cc(O)c21`, the Activity in [1] stood at 84.9%; in [3], 97.7%. The inhibition in the experiment on Glycine max was found to be 0%; in experiment [7] it was 77.8%.
`COc1ccccc1/C=C/C(=O)c1ccccc1O`: the Activity came to 11.8% in experiment [1]; 0% in experiment [2]; 57.7% in experiment [3]; 100% in experiment [4]; 0% in experiment [5]; 92.1% in experiment [6]. In addition, the inhibition in experiment [7] worked out at 43.1%. Besides, the half-maximal inhibitory concentration (IC50) in [8] worked out at 599 µM; in experiment [9] it was 100 µM.
For the compound `COc1ccc(/C=C2\Oc3ccccc3C2=O)cc1OC` [3',4'-DIMETHOXY-AURONE], the Activity was determined as 76.7% in experiment [4] and 97.4% in experiment [6]. In [7], the inhibition came to 53.3%. Also, the IC50 in [8] is 44 µM.
Consider `COc1cc(OC)c2c(c1)O/C(=C\c1ccc(C)cc1)C2=O`, for which the Activity in [1] came to 8.5%; in experiment [2] it was 0%; in [3], 29.2%; in experiment [4], 100%; in experiment [5], 0%; in [6], 97.4%. Moreover, the values for the inhibition (in the experiment with Glycine max; in experiment [7]) were 0% and 72%, respectively.
Regarding `CC1=C(/C=C/C(C)=C/C=C/C(C)=C/C=C/C=C(C)/C=C/C=C(C)/C=C/C2=C(C)CCCC2(C)C)C(C)(C)CCC1` [BETA CAROTENE], in experiment [8], the IC50 came out at 16.9 µM.
As to `COc1cc(OC)c2c(c1)O/C(=C\c1ccccc1OC)C2=O`, the Activity in experiment [1] turned out to be 1.8%; in experiment [2] it was 0%; in experiment [3], 30.8%; in experiment [4], 77.9%; in experiment [5] it was 4.2%; in [6] it was 55.3%. Further, in experiment [7], the inhibition was 87.1%. Further, the results for the half-inhibitory concentration (IC50) in experiment [8] and in experiment [9] were 2400 µM and 100 µM, respectively.
`CC(Cc1ccc(O)c(O)c1)C(C)Cc1ccc(O)c(O)c1` (stereo not given) [NORDIHYDROGUAIARETIC ACID]: the Activity in [1] amounted to 81%; in experiment [2] it was 83%; in experiment [3], 83%; in experiment [5] it was 84%. Besides, the 50% inhibitory concentration (IC50) in experiment [9] was found to be 40 µM.
Consider `O=c1c(O)c(-c2ccc(O)c(O)c2)oc2cc(O)cc(O)c12` [QUERCETIN], for which the IC50 in experiment [8] was 162 µM.
Regarding `COCOc1cc(O)c(C(=O)/C=C/c2ccc(OCOC)c(OCOC)c2)c(OCOC)c1`, the Activity came to 42.6% in [1]; 0% in experiment [2]; 65.4% in experiment [3]; 100% in experiment [4]; 5.6% in experiment [5]; 50% in experiment [6]. Also, the values for the inhibition (in the experiment with Glycine max; in [7]) were 14.1% and 77.1%, respectively.
In the case of `Cc1ccc(/C=C2\Oc3ccccc3C2=O)cc1`, the Activity came to 23.9% in [1]; 29.4% in experiment [2]; 49.2% in experiment [3]; 84.5% in [4]; 5.6% in experiment [5]; 68.4% in experiment [6]. The inhibition in the experiment on Glycine max amounted to 32.4%; in [7] it was 43.1%. Further, the IC50 in experiment [8] amounted to 2010 µM.
Consider `COc1cc(O)c(C(=O)/C=C/c2ccccc2OC)c(OC)c1`, for which the Activity amounted to 15.1% in experiment [1]; 5.9% in [2]; 47.7% in experiment [3]; 0% in experiment [4]; 9.7% in [5]; 89.5% in [6]. Besides, the inhibition came to 20% in the experiment on Glycine max and 68.4% in [7]. In addition, in experiment [8], the IC50 came out at 503 µM.
`O=C(/C=C/c1ccc(O)c(O)c1)c1c(O)cc(O)cc1O` [3,4,2',4',6'-PENTAHYDROXYCHALCONE]: the Activity in [1] amounted to 100%; in experiment [3], 94.9%. Besides, the inhibition (with Glycine max; in [7]) was 0% in each case. For the same compound, the IC50 in experiment [8] stood at 76 µM.
Consider `COc1cc(OC)c2c(c1)O/C(=C\c1ccc(Cl)cc1)C2=O`, for which the Activity in [1] stood at 6.3%; in experiment [2] it was 0%; in experiment [3] it was 20.8%; in experiment [4], 91.5%; in experiment [5], 0%; in experiment [6], 84.2%. The inhibition with Glycine max was determined as 7.8%; in experiment [7] it was 82.9%.
In the case of `COc1ccc(/C=C/C(=O)c2ccccc2O)cc1`, the Activity in experiment [1] worked out at 0%; in [2] it was 0%; in experiment [3], 40.8%; in [4], 100%; in experiment [5] it was 0%; in [6], 73.7%. Further, the values for the inhibition (in the experiment on Glycine max; in [7]) were 5% and 61.6%, respectively. The 50% inhibitory concentration (IC50) in [8] amounted to 500 µM.
Turning to `O=C(O)/C=C/c1ccc(O)c(O)c1` [CAFFEIC ACID], the Activity in [6] amounted to 5.5%. In experiment [9], this compound registered an IC50 of 600 µM.
As to `O=C1/C(=C/c2ccc(Cl)cc2)Oc2ccccc21`, the Activity was 49.3% in [1]; 10.3% in [2]; 76.2% in [3]; 0% in [4]; 11.1% in [5]; 89.5% in experiment [6]. For the same compound, the inhibition in the experiment on Glycine max amounted to 26.4%; in experiment [7], 46.4%. In addition, the IC50 in [8] is 4140 µM.
On to `COc1ccc(/C=C/C(=O)c2c(O)cc(OC)cc2OC)cc1` [FLAVOKAWAIN A], for which the Activity worked out at 6.3% in [1]; 0% in experiment [2]; 40.8% in experiment [3]; 78.7% in [4]; 0% in experiment [5]; 50% in [6]. Moreover, the results for the inhibition (in the experiment with Glycine max; in experiment [7]) were 2.3% and 80.9%, respectively. Further, the IC50 in experiment [8] came to 456 µM.

What is called inhibition is the drop in the measured response relative to a control, in per cent. Broadly, the IC50 is the point on the concentration scale where inhibition reaches its midpoint.
